Test results as given in ChEMBL document CHEMBL1687899, “Structure-activity relationships in nucleotide oligomerization domain 1 (Nod1) agonistic γ-glutamyldiaminopimelic acid derivatives” (J Med Chem, 2011).

Biological target: T1, Nucleotide-binding oligomerization domain-containing protein 1 (Homo sapiens, UniProt Q9Y239)
T1 sequence (Q9Y239 whole entry): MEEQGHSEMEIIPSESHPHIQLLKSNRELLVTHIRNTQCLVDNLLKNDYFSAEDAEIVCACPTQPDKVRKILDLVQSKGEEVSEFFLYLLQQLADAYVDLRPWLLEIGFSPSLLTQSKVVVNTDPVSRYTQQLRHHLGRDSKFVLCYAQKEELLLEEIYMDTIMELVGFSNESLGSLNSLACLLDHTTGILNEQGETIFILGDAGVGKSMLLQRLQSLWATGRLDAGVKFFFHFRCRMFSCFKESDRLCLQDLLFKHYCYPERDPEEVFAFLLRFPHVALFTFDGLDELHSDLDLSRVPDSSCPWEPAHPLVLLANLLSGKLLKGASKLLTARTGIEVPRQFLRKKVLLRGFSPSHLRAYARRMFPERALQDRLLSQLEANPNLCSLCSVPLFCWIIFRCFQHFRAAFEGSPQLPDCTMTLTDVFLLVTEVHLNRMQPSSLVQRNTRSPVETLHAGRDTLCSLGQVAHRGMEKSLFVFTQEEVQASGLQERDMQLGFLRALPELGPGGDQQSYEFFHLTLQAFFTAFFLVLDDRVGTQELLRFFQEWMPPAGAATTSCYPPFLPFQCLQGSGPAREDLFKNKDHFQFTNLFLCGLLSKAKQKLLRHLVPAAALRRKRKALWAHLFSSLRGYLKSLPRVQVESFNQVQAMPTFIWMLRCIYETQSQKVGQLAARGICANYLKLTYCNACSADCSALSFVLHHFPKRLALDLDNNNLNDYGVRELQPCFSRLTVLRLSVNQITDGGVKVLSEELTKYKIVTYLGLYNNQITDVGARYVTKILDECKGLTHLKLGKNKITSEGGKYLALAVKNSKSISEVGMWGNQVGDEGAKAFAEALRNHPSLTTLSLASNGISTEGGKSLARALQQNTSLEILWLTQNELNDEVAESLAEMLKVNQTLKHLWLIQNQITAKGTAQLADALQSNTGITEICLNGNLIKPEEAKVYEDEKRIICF
Assay: Agonist activity at human NOD-1 expressed in human HEK293 cells assessed as NF-kappaB induction by spectrophotometric analysis
Type: functional, cell-based
Outline: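 HEK-Blue cells (HEK293 stably transfected with human Nod1 and an NF-κB/AP-1-inducible secreted alkaline phosphatase reporter) were kept in selection medium with zeocin and normocin. Cells at ~10^5 cells/mL were grown to confluency and then given graded compound concentrations. Supernatant sAP was read spectrophotometrically at 620 nm with an alkaline phosphatase-specific chromogen.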

| Structure (SMILES) | EC50 [nM] |
| --- | --- |
| CCCCCCCCCCCC(=O)N[C@H](CCC(=O)NCCCC[C@@H](N)C(=O)O)C(=O)O | 0.37 |
| CCCCCCCCCCCC(=O)NC(CCCC(NC(=O)CC[C@@H](N)C(=O)O)C(=O)O)C(=O)O (some centres not stated) | 0.55 |
| CCCCCCCCCCCCCCCCN(CCCCCCCCCCCCCCCC)[C@H](CCC(=O)NC(CCCC(N)C(=O)O)C(=O)O)C(=O)O (some centres not stated) | 0.12 |
| CCCCCCCCCCCOC(=O)CCCC(=O)NC(CCCC(N)C(=O)O)C(=O)O (configuration not stated) | 0.39 |
| CCCCCCCCCCCC(=O)N[C@H](CCC(=O)NC(CCCC1NC(N)=NC1=O)C(=O)O)C(=O)O (some centres not stated) | 1.31 |
| CCCCCCCCCCCC(=O)N[C@H](CCC(=O)NC1CCCCNC1=O)C(=O)O (some centres not stated) | 1.73 |
| CCCCCCCCCCCC(=O)N[C@H](CCC(=O)NC(CCCC(N)C(=O)OCC)C(=O)OCC)C(=O)O (some centres not stated) | 0.145 |
| CCCCCCCCCCCC(=O)N[C@H](CCC(=O)NCCCC[C@H](N)C(=O)O)C(=O)O | 0.96 |
| CCCCCCCCCCCC(=O)NCCCC(=O)NC(CCCC(N)C(=O)O)C(=O)O (configuration not stated) | 0.504 |
| CCCCCCCCCCCNC(=O)[C@H](N)CCC(=O)NC(CCCC(N)C(=O)O)C(=O)O (some centres not stated) | 0.826 |
| CCCCCCCCCCCOC(=O)[C@H](N)CCC(=O)NC(CCCC(N)C(=O)O)C(=O)O (some centres not stated) | 0.066 |
| CCCCCCCCCCCC(=O)N[C@H](CCC(=O)NCCCCCN)C(=O)O | > 100 |
